Laboratory results reported in ChEMBL document CHEMBL1158168, “Condensed bridgehead nitrogen heterocyclic system: synthesis and pharmacological activities of 1,2,4-triazolo-[3,4-b]-1,3,4-thiadiazole derivatives of ibuprofen and biphenyl-4-yloxy acetic acid” (Eur J Med Chem, 2008).
≈ marks a conversion by molar mass, not a printed value. Calls of active or inactive are those of the source. The rule behind the calls is not given here.

Tests used:
[1] = tested on: Rattus norvegicus; assay: Antiinflammatory activity in Wistar albino rat assessed as inhibition of carrageenan-induced paw edema administered at equimolar oral dose relative to 70 mg/kg ibuprofen measured 4 hrs after carrageenan challenge; assay type: functional
Outline: (§1)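 Wistar rats of either sex (180-200 g), six per group, dosed orally in a 0.5% CMC vehicle. One hour later, 0.1 mL of […] in 0.9% NaCl was injected sub-plantar into the right hind paw. Paw volume was read by plethysmometer before and 4 h after carrageenan, and percent inhibition was calculated.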

[2] = tested on: Staphylococcus aureus; assay: Antibacterial activity against Staphylococcus aureus ATCC 19433 by cup plate method; assay type: functional
Outline: (§2)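 Cup-plate diffusion on nutrient agar, with compounds dissolved in DMF. Compounds were tested at 200, 100, 50 and 25; those inhibiting at 25 were also tested at 12.5 and 6.25. MIC is the lowest concentration preventing visible growth on the plate.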

[3] = tested on: Escherichia coli; assay: Antibacterial activity against sEscherichia coli ATCC 25922 by cup plate method; assay type: functional; outline: as §2
[4] = tested on: Candida albicans; assay: Antimicrobial activity against Candida albicans ATCC 2091 by cup plate method; assay type: functional
Outline: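 Candida albicans grown on Sabouraud dextrose medium and tested by cup-plate diffusion, with compounds dissolved in DMF. Compounds were tested at 200, 100, 50 and 25; those inhibiting at 25 were also tested at 12.5 and 6.25. MIC is the lowest concentration preventing visible growth.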

[5] = tested on: Rattus norvegicus; assay: Gastrointestinal toxicity in rat assessed as gastric mucosal damage severity index administered at equimolar oral dose relative to 210 mg/kg ibuprofen; assay type: organism-based, Gastric mucosa; design: dose 210 mg/kg, route oral; conditions: in vivo
Outline: (§3)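 Rats, six per group, were fasted 24 h with water allowed, then dosed orally in a 0.5% CMC vehicle. They were fed normally for 17 h and then sacrificed. Stomachs were opened along the greater curvature and mucosal lesions scored under a magnifier (0.5 redness to 3.0 for more than 5 ulcers). Severity index is the mean group score minus the control mean.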

[6] = tested on: Rattus norvegicus; assay: Inhibition of lipid peroxidation in rat assessed as malondialdehyde level per 100 mg of tissue administered at equimolar oral dose relative to 210 mg/kg ibuprofen; assay type: functional
Outline: (§4)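 Gastric mucosa was scraped from the stomachs after ulcer scoring. 100 mg was homogenized in ice-cold 1.15% KCl and reacted with SDS, acetate buffer (pH 3.5) and 0.8% TBA at 95 °C for 60 min. The product was extracted into n-butanol/pyridine (15:1) and absorbance read at 532 nm. MDA was calculated using ε 1.56 × 10⁵ M⁻¹cm⁻¹ and expressed per 100 mg tissue.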

[7] = tested on: Rattus norvegicus; assay: Antiinflammatory activity in Wistar albino rat assessed as inhibition of carrageenan-induced paw edema administered at equimolar oral dose relative to 10 mg/kg fluribiprofen measured 4 hrs after carrageenan challenge; assay type: functional; outline: as §1
[8] = tested on: Rattus norvegicus; assay: Gastrointestinal toxicity in rat assessed as gastric mucosal damage severity index administered at equimolar oral dose relative to 30 mg/kg fluribiprofen; assay type: organism-based, Gastric mucosa; design: dose 30 mg/kg, route oral; conditions: in vivo; outline: as §3
[9] = tested on: Rattus norvegicus; assay: Hepatotoxicity in po dosed Wistar albino rat assessed as serum glutamate oxaloacetate transaminase activity after 7 days; assay type: toxicity, organism-based; conditions: in vivo, 168 h
[10] = tested on: Rattus norvegicus; assay: Hepatotoxicity in po dosed Wistar albino rat assessed as serum glutamate pyruvate transaminase activity after 7 days; assay type: toxicity, organism-based; conditions: in vivo, 168 h
[11] = tested on: Rattus norvegicus; assay: Hepatotoxicity in po dosed Wistar albino rat assessed as alkaline phosphatase activity after 7 days; assay type: toxicity, organism-based; conditions: in vivo, 168 h
[12] = tested on: Rattus norvegicus; assay: Hepatotoxicity in po dosed Wistar albino rat assessed as total protein content after 7 days; assay type: toxicity, organism-based; conditions: in vivo, 168 h
[13] = tested on: Rattus norvegicus; assay: Hepatotoxicity in po dosed Wistar albino rat assessed as total albumin content after 7 days; assay type: toxicity, organism-based; conditions: in vivo, 168 h
[14] = tested on: Rattus norvegicus; assay: Hepatotoxicity in po dosed Wistar albino rat assessed as hepatocyte necrosis after 7 days; assay type: toxicity, organism-based; conditions: hepatocytes, 168 h
[15] = tested on: Mus musculus; assay: Analgesic activity in Swiss albino mouse assessed as effect on reaction time for tail withdrawal administered at 70 mg/kg, po after 4 hrs by tail immersion method; assay type: functional
Outline: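 Swiss albino mice of either sex (25-30 g), six per group. Compounds were given orally as a suspension in 0.5% w/v CMC in water. Tail-withdrawal reaction time was measured before dosing and 4 h after, by immersing the lower 5 cm of the tail in water held at 55 ± 0.5 °C.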

[16] = tested on: Rattus norvegicus; assay: Gastrointestinal toxicity in rat assessed as gastric mucosal damage severity index at 210 mg/kg, po; assay type: organism-based, Gastric mucosa; design: dose 210 mg/kg, route oral; conditions: in vivo; outline: as §3
[17] = tested on: Rattus norvegicus; assay: Inhibition of lipid peroxidation in rat assessed as malondialdehyde level per 100 mg of tissue at 210 mg/kg, po; assay type: functional; outline: as §4
[18] = tested on: Rattus norvegicus; assay: Antiinflammatory activity in Wistar albino rat assessed as inhibition of carrageenan-induced paw edema at 10 mg/kg, po measured 4 hrs after carrageenan challenge; assay type: functional
Outline: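 Wistar albino rats of either sex, 180-200 g, groups of six; oral dosing, vehicle 0.5% CMC. 0.1 mL of 0.1% carrageenan in sterile 0.9% NaCl injected subplantar into the right hind paw 1 h after dosing. Paw volume measured by plethysmometer before and 4 h after carrageenan; percent inhibition calculated.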

[19] = tested on: Rattus norvegicus; assay: Gastrointestinal toxicity in rat assessed as gastric mucosal damage severity index at 30 mg/kg, po; assay type: organism-based, Gastric mucosa; design: dose 30 mg/kg, route oral; conditions: in vivo
Outline: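 Rats, groups of six, food but not water withheld 24 h; oral dosing in 0.5% CMC. Normal diet for 17 h, then sacrificed. Stomach opened along the greater curvature and inspected under a magnifying glass. Scored 0.5 redness to 3.0 (>5 ulcers); severity index is the group mean score minus the control mean.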

[20] = tested on: Rattus norvegicus; assay: Inhibition of lipid peroxidation in rat assessed as malondialdehyde level per 100 mg of tissue at 30 mg/kg, po; assay type: functional
Outline: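 Gastric mucosa scraped from stomachs after ulcerogenicity testing; 100 mg homogenized in 1.15% ice-cold KCl. TBA method with SDS and acetate buffer pH 3.5, heated at 95 °C for 60 min. Extracted into n-butanol/pyridine 15:1, absorbance read at 532 nm. Expressed as nmol MDA/100 mg tissue using ε 1.56 × 10⁵ cm⁻¹ M⁻¹.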

[21] = tested on: Mus musculus; assay: Analgesic activity in Swiss albino mouse assessed as effect on reaction time for tail withdrawal administered at 10 mg/kg, po after 4 hrs by tail immersion method; assay type: functional
Outline: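 Swiss albino mice of either sex, 25-30 g, groups of six; oral dosing as suspension in 0.5% w/v CMC in water. Tail immersion: lower 5 cm of tail dipped in water held at 55 ± 0.5 °C. Reaction time taken before and 4 h after dosing.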

Row | Structure (SMILES) | inhibition in vivo [1] [%] | MIC [2] [µg/mL] | MIC [3] [µg/mL] | MIC [4] [µg/mL] | inhibition in vivo [7] [%] | further results
1 | CC(C)Cc1ccc(C(C)c2nnc3sc(Nc4ccc(F)cc4)nn23)cc1 (stereo unspecified) | 28 | 200 (≈ 506 µM) | 200 (≈ 506 µM) | 200 (≈ 506 µM) | – | –
2 | Clc1ccc(-c2nn3c(COc4ccc(-c5ccccc5)cc4)nnc3s2)c(Cl)c1 | – | 25 (≈ 55.1 µM) | 50 (≈ 110 µM) | – | – | –
3 | CC(C)Cc1ccc(C(C)c2nnc3sc(COc4ccc(Cl)cc4Cl)nn23)cc1 (stereo unspecified) | 38.6 | 200 (≈ 433 µM) | 25 (≈ 54.2 µM) | 100 (≈ 217 µM) | – | –
4 | CC(=O)N1CCN(c2ccc(OCC3COC(Cn4ccnc4)(c4ccc(Cl)cc4Cl)O3)cc2)CC1 (stereo unspecified) [KETOCONAZOLE] | – | – | – | 6.25 (≈ 11.8 µM) | – | –
5 | CC(C)Cc1ccc(C(C)c2nnc3sc(Nc4ccccc4)nn23)cc1 (stereo unspecified) | 68.2 | 100 (≈ 265 µM) | 25 (≈ 66.2 µM) | – | – | Activity [4]: inactive; UI [5]: 0.667; Activity [6]: 5.12 nmol
6 | Cc1ccc(Nc2nn3c(COc4ccc(-c5ccccc5)cc4)nnc3s2)c(C)c1 | – | – | 50 (≈ 117 µM) | 100 (≈ 234 µM) | 39.4 | Activity [2]: inactive
7 | CC(C)Cc1ccc(C(C)c2nnc3sc(-c4ccc(N)cc4)nn23)cc1 (stereo unspecified) | 78.8 | 200 (≈ 530 µM) | 12.5 (≈ 33.1 µM) | 200 (≈ 530 µM) | – | UI [5]: 0.75; Activity [6]: 5.65 nmol
8 | Nc1ccccc1-c1nn2c(COc3ccc(-c4ccccc4)cc3)nnc2s1 | – | 25 (≈ 62.6 µM) | 50 (≈ 125 µM) | 25 (≈ 62.6 µM) | 47.7 | –
9 | CC(C)Cc1ccc(C(C)c2nnc3sc(-c4ccccc4N)nn23)cc1 (stereo unspecified) | 57.6 | 200 (≈ 530 µM) | 100 (≈ 265 µM) | 12.5 (≈ 33.1 µM) | – | –
10 | CCCCNc1nn2c(C(C)c3ccc(CC(C)C)cc3)nnc2s1 (stereo unspecified) | 80.3 | 200 (≈ 559 µM) | 100 (≈ 280 µM) | 50 (≈ 140 µM) | – | UI [5]: 1; Activity [6]: 5.78 nmol
11 | CC1COc2c(N3CCN(C)CC3)c(F)cc3c(=O)c(C(=O)O)cn1c23 (stereo unspecified) [OFLOXACIN] | – | 6.25 (≈ 17.3 µM) | 6.25 (≈ 17.3 µM) | – | – | –
12 | Cc1ccc(Nc2nn3c(C(C)c4ccc(CC(C)C)cc4)nnc3s2)c(C)c1 (stereo unspecified) | 53 | 200 (≈ 493 µM) | 50 (≈ 123 µM) | 200 (≈ 493 µM) | – | –
13 | Fc1ccc(Nc2nn3c(COc4ccc(-c5ccccc5)cc4)nnc3s2)cc1 | – | – | 25 (≈ 59.9 µM) | – | 78.2 | Activity [2]: inactive; Activity [4]: inactive; UI [8]: 0.666; Activity [9]: 137 U/ml; Activity [10]: 26.5 U/ml; Activity [11]: 17.07 U/ml; Activity [12]: 0.9 g/dL; Activity [13]: 0.71 g/dL; Activity [14]: Non-toxic
14 | Clc1ccc(-c2nn3c(COc4ccc(-c5ccccc5)cc4)nnc3s2)cc1 | – | 100 (≈ 239 µM) | 25 (≈ 59.7 µM) | 50 (≈ 119 µM) | 78.8 | UI [8]: 0.833
15 | c1ccc(-c2ccc(OCc3nnc4sc(-c5ccccc5)nn34)cc2)cc1 | – | 25 (≈ 65 µM) | 25 (≈ 65 µM) | – | 65.1 | Activity [4]: inactive
16 | c1ccc(Nc2nn3c(COc4ccc(-c5ccccc5)cc4)nnc3s2)cc1 | – | – | 25 (≈ 62.6 µM) | 200 (≈ 501 µM) | – | Activity [2]: inactive
17 | Clc1ccc(OCc2nn3c(COc4ccc(-c5ccccc5)cc4)nnc3s2)c(Cl)c1 | – | 25 (≈ 51.7 µM) | 50 (≈ 103 µM) | 50 (≈ 103 µM) | 50.8 | –
18 | CC(C)Cc1ccc(C(C)C(=O)O)cc1 (stereo unspecified) [IBUPROFEN] | – | – | – | – | – | inhibition in vivo at 70 mg/kg [15]: 74.1%; UI [16]: 2; Activity [17]: 7.79 nmol
19 | CC(C)Cc1ccc(C(C)c2nnc3sc(Cc4ccccc4Nc4c(Cl)cccc4Cl)nn23)cc1 (stereo unspecified) | 18.2 | 50 (≈ 93.2 µM) | 200 (≈ 373 µM) | 200 (≈ 373 µM) | – | –
20 | CCCCNc1nn2c(COc3ccc(-c4ccccc4)cc3)nnc2s1 | – | – | 100 (≈ 264 µM) | 25 (≈ 65.9 µM) | 65.9 | Activity [2]: inactive
21 | CC(C(=O)O)c1ccc(-c2ccccc2)c(F)c1 (stereo unspecified) [FLURBIPROFEN] | – | – | – | – | – | inhibition in vivo at 10 mg/kg [18]: 80.3%; UI [19]: 1.666; Activity [20]: 7.51 nmol; inhibition in vivo at 10 mg/kg [21]: 69.5%
22 | CC(C)Cc1ccc(C(C)c2nnc3sc(-c4ccc(Cl)cc4Cl)nn23)cc1 (stereo unspecified) | 80.3 | 200 (≈ 464 µM) | 200 (≈ 464 µM) | 200 (≈ 464 µM) | – | UI [5]: 0.333; Activity [6]: 5.04 nmol; Activity [9]: 147.5 U/ml; Activity [10]: 28.17 U/ml; Activity [11]: 15.18 U/ml; Activity [12]: 1.89 g/dL; Activity [13]: 1.8 g/dL; Activity [14]: Non-toxic
23 | Nc1ccc(-c2nn3c(COc4ccc(-c5ccccc5)cc4)nnc3s2)cc1 | – | 50 (≈ 125 µM) | 200 (≈ 501 µM) | 200 (≈ 501 µM) | 76.5 | UI [8]: 0.417
